Rows were chosen to be rich in hits. Some 3.3% of all compounds tested hit in one or more screens of this group.
AHR activator: activates the human aryl hydrocarbon receptor. P35869. AHR-responsive luciferase reporter cells, luminescence. activation, % at 5 µM. 320,000 tested, 2.5% active. AID 2796; in the data active means activation above about 47%
FXN GAA850 act: frataxin GAA850 promoter activation. HEK293 lucGAA850 FXN promoter luciferase reporter, 24 h; percent of 10 µM SAHA response. activation, % at 6 µM. 360,000 tested, 0.56% active;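 active means activation above the average of all compounds screened plus 3 SD, cutoff fixed separately per campaign, cut at about 7.5% in these data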
ABCB6 inh 2: blocks the human ABCB6 transporter; 360,000 tested, 0.19% active; fluorescence ratio to DMSO, % at 10 µM; K562-ABCB6 porphyrin accumulation, flow cytometry, 1 h; hits give low values; AID 602162; Q9NP58;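 active means fluorescence ratio to DMSO below 75%, the collection mean minus 3 SD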;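 further: signal is porphyrin accumulated inside mitochondria; lower ratio means ABCB6 inhibition with less porphyrin fluorescence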
STAT3 act: STAT3 signaling activation; U3A cells, IL-6 STAT3-luciferase reporter, luminescence; 100% = signal with IL-6 EC80 alone; activation (% of control), % at 5.6 µM; 190,000 tested, 0.91% active;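 active means activation above the screen-wide mean of compound activation plus 3 SD, cut at about 130% in these data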
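Material: STAT3-luciferase reporter U3A cells. Controls: IL-6-treated wells, 100% activation. Read-out: % activation versus median of IL-6-stimulated wells. Probe or stimulus: IL-6 stimulus at 33 ng/mL final. Timing: compound 1 h, then IL-6 6 h at 37 °C. Signal: reporter luminescence signal.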
AHR act cf: confirmation of human aryl hydrocarbon receptor activators; shares compounds with AHR activator; human cells, AHR-responsive luciferase reporter, luminescence; activation, % at 9 µM; 2,300 tested, 87% active; AID 2845; in the data active means activation above about 49%;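 further: HepG2 hepatoma cells carrying a DRE-driven firefly luciferase reporter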
PXR act counter: counter-screen for AHR activators: human PXR activators. shares compounds with AHR activator. cell-based PXR reporter, luciferase luminescence. activation, % at 11.6 µM. 2,300 tested, 88% active. AID 434939; in the data active means activation above about 11%;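 further: human hepatoma DPX-2 cells expressing full-length human PXR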
Target sequence (O75469 whole entry, looked up): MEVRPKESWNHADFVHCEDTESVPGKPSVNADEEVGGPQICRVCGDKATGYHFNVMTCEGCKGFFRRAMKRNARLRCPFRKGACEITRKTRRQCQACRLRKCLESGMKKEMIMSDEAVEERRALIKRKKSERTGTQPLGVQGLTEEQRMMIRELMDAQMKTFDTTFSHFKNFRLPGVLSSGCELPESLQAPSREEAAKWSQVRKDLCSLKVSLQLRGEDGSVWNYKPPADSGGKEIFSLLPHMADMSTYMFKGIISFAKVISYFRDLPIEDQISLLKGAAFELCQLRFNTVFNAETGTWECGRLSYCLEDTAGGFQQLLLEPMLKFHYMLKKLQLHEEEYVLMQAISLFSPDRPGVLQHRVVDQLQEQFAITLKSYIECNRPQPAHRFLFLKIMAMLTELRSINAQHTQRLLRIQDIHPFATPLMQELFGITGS
Large screens that a line does not name were inactive (follow-up assays come after a bar, where shown).

Cc1c(C(=O)N2CCCCC2)c(S(=O)(=O)N2CCc3ccccc32)c(C)n1C	none (no result: STAT3 act)
CCc1nnc(NC(=O)/C=C/c2ccco2)s1	AHR activator 93 | AHR act cf 59 | PXR act counter 58
CCOc1ccc(-c2noc(-c3ccncc3)n2)cc1OCC	none
COCc1cc(C)nc2sc(C(=O)OC)c(N)c12	none
CC1Oc2ccccc2OC1C(=O)Nc1nccs1 (stereo not drawn)	AHR activator 80 (no result: STAT3 act) | AHR act cf 105 | PXR act counter 10
CC(C)CN1C(=O)NC(NS(=O)(=O)c2ccc(N)cc2)(C(F)(F)F)C1=O (stereo not drawn)	none
Cn1c(=O)c(=O)n(C)c2cc(S(=O)(=O)CCC(=O)Nc3ccc(C(F)(F)F)cc3)ccc21	none (no result: STAT3 act)
COc1ccccc1-c1nnc(SCC(=O)Nc2c(Cl)cccc2Cl)o1	AHR activator 80 | AHR act cf 95 | PXR act counter 83
Nc1nc2ccc(C(=O)Nc3ccccc3)cc2s1	AHR activator 100, STAT3 act 156 | AHR act cf 137 | PXR act counter 48
Cc1ccc(Nc2nc(N3CCOCC3)c3ccccc3n2)cc1	none
COc1ccccc1NC(=O)c1ccc(-c2ccc(Br)cc2)o1	AHR activator 99.0 | AHR act cf 104.9 | PXR act counter 11.0
COCCSc1nnc(NC(=O)c2ccc3c(c2)OCO3)s1	AHR activator 99 | AHR act cf 89 | PXR act counter 27
COc1ccccc1-c1sc2cc3c(cc2c1C#Cc1ccccn1)OCO3	AHR activator 104 (no result: STAT3 act) | AHR act cf 116 | PXR act counter 176
CCOc1ncccc1C(=O)OCC(=O)c1ccc(Br)s1	none (no result: STAT3 act)
O=C(Nc1ccc2nc3n(c(=O)c2c1)CCCC3)c1cncc(Br)c1	none (no result: STAT3 act)
Cc1cc(C)cc(NC(=S)Nc2ccccn2)c1	AHR activator 91 | AHR act cf 112 | PXR act counter 27
CCCCC[C@H](O)/C=C/[C@@H]1[C@@H](C/C=C\CCCC(=O)OC)[C@@H](O)C[C@H]1O	none
O=C(Nc1cccc(S(=O)(=O)N2CCCCC2)c1)C1CC1	none (no result: STAT3 act)
O=C(/C=C/c1ccc(Cl)c([N+](=O)[O-])c1)Nc1ccc(N2CCCC2)cc1	AHR activator 84.0 | AHR act cf 95.3 | PXR act counter 18.0
O=C(O)C(=O)/C(=C\c1cccc(Cl)c1)c1ccc2ccccc2n1	none
COc1ccc(OC)c(NC(=O)c2ccc3c(c2)OCO3)c1	AHR activator 112 (no result: STAT3 act) | AHR act cf 102 | PXR act counter 22
COc1ccccc1NC(=O)CN(Cc1ccco1)C(=O)c1ccc(Cl)nc1	AHR activator 85 | AHR act cf 109 | PXR act counter 62
Cc1ccc(-n2cc(CNCCCn3cccn3)c(-c3cccc(C)c3)n2)cc1	none (no result: STAT3 act)
Cc1c(C)n(CCc2ccccc2)c2ncnc(NCCCN(C)C)c12	none (no result: STAT3 act)
Cc1nn(CC(=O)NCc2ccccc2F)c(C)c1[N+](=O)[O-]	none
O=C(CCCCCN1C(=O)c2ccccc2C1=O)NCc1ccco1	none
O=C(CSc1nc2ccccc2s1)NCc1ccc2c(c1)OCO2	AHR activator 80 | AHR act cf 106 | PXR act counter 42
C/C(=N\NC(=O)c1ccc(C(=O)N/N=C(\C)c2ccco2)o1)c1ccco1	AHR activator 108 (no result: STAT3 act) | AHR act cf inactive | PXR act counter inactive
CCOC(=O)N1CCN(C(=O)COC(=O)C2CCN(S(=O)(=O)c3c(C)c(C)cc(C)c3C)CC2)CC1	none (no result: STAT3 act)
Nc1c(Cl)cc(-c2csc(NC(CO)c3nc4ccccc4n3CCOCCO)n2)cc1Cl (stereo not drawn)	AHR activator 80 (no result: STAT3 act) | AHR act cf 90 | PXR act counter 104
Cc1ccccc1NC(=O)c1cc2ccccc2o1	AHR activator 103 (no result: STAT3 act) | AHR act cf 122 | PXR act counter 14
O=c1[nH]cc(S(=O)(=O)NCc2ccccc2)c(=O)[nH]1	none (no result: STAT3 act)
O=c1[nH]c2ccccc2nc1-c1ccccc1	AHR activator 101 (no result: STAT3 act) | AHR act cf 84 | PXR act counter 11
O=C(Nc1ccc(Cl)cc1)[C@@H]1[C@@H]2C(=O)N(c3ccc(Cl)cc3)C(=O)[C@@H]2[C@H]2C=CC=NN21	AHR activator 98 | AHR act cf 63 | PXR act counter 13
CCOc1cc(-c2nc(-c3ccc(C)nc3OCC)no2)cc(OCC)c1OCC	none
CCN(CC)C(=O)c1sc(NC(=O)c2c(OC)cccc2OC)c(C#N)c1C	AHR activator 132 | AHR act cf 92 | PXR act counter 173
CCCCc1ccc(S(=O)(=O)Nc2cc(C)on2)cc1	none
O=C(CSc1nnc(NC(=O)c2ccc3c(c2)OCO3)s1)NCc1ccco1	AHR activator 82 | AHR act cf inactive | PXR act counter 11
Cc1nc(NC(=O)CSc2nnc(-c3ccc4c(c3)OCO4)o2)c(Cl)cc1Cl	AHR activator 128 | AHR act cf 105 | PXR act counter 88
COc1cc2c(cc1NC(=O)C(C)NCc1ccccc1)oc1ccccc12 (stereo not drawn)	AHR activator 117 | AHR act cf 133 | PXR act counter 90
O=C(CN1CCN(c2ccccc2O)CC1)Nc1ccccc1C(=O)NCCc1ccccc1	AHR activator 91 (no result: STAT3 act) | AHR act cf 93 | PXR act counter 85
Cc1cc(C)n(CC(=O)c2ccccc2)c(=O)c1C#N	AHR activator 100 | AHR act cf 105 | PXR act counter 22
CN(C(=O)c1ccc2nc(N)sc2c1)c1ccccc1	none (no result: STAT3 act)
O=C(Nc1nc2ccc(Cl)cc2s1)C1CC1	AHR activator 114 (no result: STAT3 act) | AHR act cf 77 | PXR act counter 19
Cc1ccccc1Nc1nc(N)nc(CSc2nc3ccccc3s2)n1	none
O=C1CCN(Cc2ccccc2)C=C1c1ccc(C(F)(F)F)cc1	AHR activator 108.3 (no result: STAT3 act) | AHR act cf 101.6 | PXR act counter 118.6
O=C1COCC(=O)N1CCc1c[nH]c2ccccc12	AHR activator 83 (no result: STAT3 act) | AHR act cf 108 | PXR act counter 12
CC(C)(C)NC(=O)NC(=O)CN1CCN(S(=O)(=O)c2ccc3c(c2)OCCO3)CC1	none (no result: STAT3 act)
C=CCn1c(SCC(=O)Nc2ccc(F)cc2F)nnc1-c1cnccn1	none (no result: STAT3 act)
Oc1ccc(C[C@H]2CNC(=S)N2CC2CCCN2C[C@H](Cc2ccc(O)cc2)N2C[C@H](Cc3ccc(O)cc3)N(CC3CCCCC3)C2=S)cc1 (stereo partly drawn)	none (no result: AHR activator, STAT3 act)
O=C(/C=C/c1ccccc1)NC(=S)Nc1ccc2c3c(cccc13)CC2	none
N#C/C(=C(/O)COc1ccccc1)c1nc2ccccc2s1	none
O=C1c2[nH]c3ccccc3c2CC1N1C(=O)c2ccccc2C1=O (stereo not drawn)	none (no result: AHR activator, STAT3 act)
CCCn1c(O)c(N=NC(=O)c2ccco2)c2ccccc21	AHR activator 86.6 | AHR act cf 87.6 | PXR act counter 50.0
CCOC(=O)c1[nH]c2ccccc2c1NC(=O)CN1CCCCC1	none
Cc1cccc2c1-c1sc(C(=O)Nc3nccs3)cc1CO2	AHR activator 149 | AHR act cf 110 | PXR act counter 22
CCOc1ccc(NC(=S)N2CCN(CCN3C(=O)c4cccc5cccc(c45)C3=O)CC2)cc1	AHR activator 88.5 | AHR act cf 107.5 | PXR act counter 55.1
Cn1cccc1Cc1nnc(SCC(=O)Nc2ccc3c(c2)OCO3)n1-c1ccc(F)cc1	none
CC1(C)NC(=O)N(CC(O)Cn2nnc3ccccc32)C1=O (stereo not drawn)	none
C[C@H]1CN([C@@H](C)CO)S(=O)(=O)c2ccc(-c3ccc(C#N)cc3)cc2O[C@H]1CN(C)C(=O)CN(C)C	none (no result: AHR activator, FXN GAA850 act, STAT3 act)

Screening data: PubChem BioAssay, several laboratories
